High-throughput results as filed in PubChem.
FXN GAA850 act = frataxin GAA850 promoter activation; HEK293 lucGAA850 FXN promoter luciferase reporter, 24 h; percent of 10 µM SAHA response; activation, % at 6 µM; hit rate 0.56% among 360,000; AID 540364;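 active = activation above the average of all compounds screened plus 3 SD, cutoff fixed separately per campaign, cut at about 7.5% in these data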
SR-BI uptake up = activators of SR-BI mediated HDL lipid uptake; activation, % at 12.5 µM; hit rate 0.096% among 320,000; AID 504775; CHO ldlA[mSR-BI] cells, DiI-HDL uptake fluorescence, 3 h; 100 = double the neutral-control signal;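 active = mean replicate activation of at least 60% and every replicate at or above 60%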
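Material: SR-BI-overexpressing, LDLR-lacking CHO cells; schedule: compound exposure 3 h, 37 °C; reagent: DiI-labelled HDL at 10 µg/mL final; technique: bottom-read fluorescence, 550/595 nm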
ABCB6 inh 2 = inhibitors of human ABC transporter ABCB6; K562-ABCB6 porphyrin accumulation, flow cytometry, 1 h; stronger effect = lower value; fluorescence ratio to DMSO, % at 10 µM; hit rate 0.19% among 360,000; AID 602162;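 active = fluorescence ratio to DMSO below 75%, the collection mean minus 3 SD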;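 also: signal is porphyrin accumulated inside mitochondria; lower ratio means ABCB6 inhibition with less porphyrin fluorescence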
AHR activator = human AHR activation. AHR-responsive luciferase reporter cells, luminescence. hit rate 2.5% among 320,000. activation, % at 5 µM; in the data active = activation above about 47%
SR-BI DiI inh = blocks mouse SR-BI lipid uptake from DiI-HDL; Q61009; ldlA[mSR-BI] CHO cells, DiI-HDL uptake fluorescence, 3 h; inhibition, % at 12.5 µM; hit rate 0.96% among 320,000;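 active = mean replicate inhibition of at least 70% and a set share of replicates each scoring 70 or more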
HIF activator = HIF pathway transcriptional activation; U2OS HRE-luciferase reporter, luminescence; normalized: DMSO 0%, desferrioxamine 100%; hit rate 0.32% among 300,000; activation, % at 7.5 µM (by protocol);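 active = mean activation of at least 10% of the iron chelator positive control signal, with at least half of replicates also reaching 10%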
AHR act confirm = confirmation of human aryl hydrocarbon receptor activators; shares compounds with AHR activator; AID 2845; activation, % at 9 µM; hit rate 87% among 2,300; human cells, AHR-responsive luciferase reporter, luminescence; in the data active = activation above about 49%;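 also: HepG2 hepatoma cells carrying a DRE-driven firefly luciferase reporter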
PXR counter = activates human PXR in AHR activator counter-screen. shares compounds with AHR activator. cell-based PXR reporter, luciferase luminescence. activation, % at 11.6 µM. hit rate 88% among 2,300. AID 434939; in the data active = activation above about 11%;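 also: human hepatoma DPX-2 cells expressing full-length human PXR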
A number is an active result. In the library only some 3.9% were active in any assay of this set; here they are far more common.

Screening O=C(Nc1ccccc1)c1cnc(-c2ccccc2)nc1-c1ccccc1 returned FXN GAA850 act inactive, SR-BI uptake up inactive, ABCB6 inh 2 inactive, AHR activator 90, SR-BI DiI inh inactive, HIF activator inactive, AHR act confirm 93 and PXR counter 47.
For CC(/C=N/NC(=O)c1cc(-c2ccncc2)nc2ccccc12)=C\c1ccco1 the results were FXN GAA850 act inactive, SR-BI uptake up inactive, ABCB6 inh 2 inactive, AHR activator inactive, SR-BI DiI inh inactive and HIF activator inactive.
For O=C(O)[C@H]1CCCC[C@H]1C(=O)NCCNC(=O)[C@@H]1CCCC[C@@H]1C(=O)O the results were FXN GAA850 act inactive, SR-BI uptake up inactive, ABCB6 inh 2 inactive, AHR activator inactive, SR-BI DiI inh inactive and HIF activator inactive.
`O=C1c2ccccc2-n2c1nc1ccccc1c2=O` gave FXN GAA850 act inactive, SR-BI uptake up inactive, ABCB6 inh 2 inactive, AHR activator 108, SR-BI DiI inh inactive, HIF activator inactive, AHR act confirm 155 and PXR counter 30.
Screening COc1ccc(CCNC(=O)CC2Oc3ccc(Cl)cc3NC2=O)cc1OC (centres undefined) returned FXN GAA850 act inactive, SR-BI uptake up inactive, ABCB6 inh 2 inactive, AHR activator 98, SR-BI DiI inh inactive, HIF activator inactive, AHR act confirm inactive and PXR counter 46.
O=C(Nc1ccccn1)c1ccc2ccccc2n1 was read as FXN GAA850 act inactive, ABCB6 inh 2 inactive, AHR activator 84, HIF activator inactive, AHR act confirm 168 and PXR counter 24.
`C/C=C/C(=O)OCC(=O)Nc1cc(-c2cc(C)c(C)cc2C)nn1-c1ccccc1` gave FXN GAA850 act inactive, SR-BI uptake up inactive, ABCB6 inh 2 inactive, AHR activator 105, SR-BI DiI inh inactive, HIF activator inactive, AHR act confirm 90 and PXR counter 85.
Screening N/C(=N\c1nc2ccccc2o1)NC(=O)c1ccccc1Br returned FXN GAA850 act inactive, SR-BI uptake up inactive, ABCB6 inh 2 inactive, AHR activator 95, SR-BI DiI inh inactive, HIF activator inactive, AHR act confirm inactive and PXR counter 28.
For Cc1nc2ccccc2n1CCc1nc2c3ccccc3nc(=S)n2[nH]1 the results were FXN GAA850 act inactive, SR-BI uptake up inactive, ABCB6 inh 2 inactive, AHR activator inactive, SR-BI DiI inh inactive and HIF activator inactive.
Cc1sc(NC(=O)C2CCCO2)c(C#N)c1C (centres undefined) was read as FXN GAA850 act inactive, SR-BI uptake up inactive, ABCB6 inh 2 inactive, AHR activator inactive, SR-BI DiI inh inactive and HIF activator inactive.
`Cc1cc(C(=O)Nc2ccccc2)c2ccccc2n1` gave FXN GAA850 act inactive, SR-BI uptake up inactive, ABCB6 inh 2 inactive, AHR activator inactive, SR-BI DiI inh inactive and HIF activator inactive.
Screening O=C(Nc1ccc(Cl)c(C(F)(F)F)c1)c1ccco1 returned FXN GAA850 act inactive, SR-BI uptake up inactive, ABCB6 inh 2 inactive, AHR activator 82, SR-BI DiI inh inactive, AHR act confirm inactive and PXR counter inactive.
`COc1cc(/C=N/NC(=O)c2ccccn2)cc2c1OCO2` gave FXN GAA850 act inactive, SR-BI uptake up inactive, ABCB6 inh 2 inactive, AHR activator inactive, SR-BI DiI inh inactive and HIF activator inactive.
O=C(O)c1ccc(-c2nc(-c3ccc(Cl)cc3)cs2)cc1 was read as FXN GAA850 act inactive, SR-BI uptake up inactive, ABCB6 inh 2 inactive, SR-BI DiI inh inactive and HIF activator inactive.
`O=C(Nc1ccc(Cl)cc1)Nc1ccon1` gave FXN GAA850 act inactive, SR-BI uptake up inactive, ABCB6 inh 2 inactive, AHR activator 97, SR-BI DiI inh inactive, HIF activator inactive, AHR act confirm 76 and PXR counter 14.
